This note sets out measurements from ChEMBL document CHEMBL1156252, “Sigma-1 ligands: Tic-hydantoin as a key pharmacophore” (Eur J Med Chem, 2010).

Where only a bound is given, the exact number is not on record here.

What is called IC50 is the midpoint of a concentration-inhibition curve. The low end stands for higher potency, the high end for lower potency.

Molecular target in the first experiment: not listed separately
Put plainly: Displacement of [3H]DTG […] from sigma 2 receptor in rat cerebral cortex after 120 mins. Type of experiment: tissue-based. Summed up:
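Rat cerebral cortex membranes incubated with […] (5 nM) plus (+)-pentazocine (300 nM) to mask σ1 sites, with a concentration range of test compound, 2 h at 22 °C in 5 mM Tris/HCl pH 7.4. […] Bound ligand was collected by GF/B filtration, washed with ice-cold saline and counted by liquid scintillation.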
Take `CN(CCCN1C(=O)[C@@H]2Cc3ccccc3CN2C1=O)Cc1ccccc1`: the IC50 was greater than 500 nM.

The next experiment deals with Sigma-1 receptor (Homo sapiens, Jurkat). Description: Displacement of [3H](+)-pentazocine from sigma 1 receptor in human Jurkat cells by scintillation counting.
In turn, `CN(CCCN1C(=O)c2cccnc2C1=O)Cc1ccccc1` displayed an IC50 greater than 200 nM.
Same read-out and setting: as for `CN(CCCN1C(=O)C2Cc3ccccc3CN2C1=S)Cc1ccccc1` (centres undefined), the figure is 4.5 nM; as for `CN(CCCN1C(=O)c2ccncc2C1=O)Cc1ccccc1`, greater than 200 nM.
Still for that read-out and setting: the same measure for `CN(CCCn1c(=O)[nH]c2ccccc2c1=O)Cc1ccccc1`: 116 nM; for `CN(CCCN1C(=O)[C@H](Cc2ccccc2)N(C)C1=O)Cc1ccccc1`: greater than 200 nM; for `CN(CCCn1c(=O)[nH]c2ccc(I)cc2c1=O)Cc1ccccc1`: 103 nM.
Compound `CN(CCCn1c(=O)[nH]c2ccc(Cl)cc2c1=O)Cc1ccccc1` came in with an IC50 greater than 200 nM.
The same measure, in the same setting: as for `CN(CCCN1C(=O)[C@H]2Cc3ccccc3C[C@H]2C1=O)Cc1ccccc1`, the figure is 57 nM.
